High-throughput results from PubChem.
CHO-K1 Ca antag: M1 antagonist counterscreen hit in parental CHO-K1 cells. actives 0.6% (n = 360,000). inhibition, % at 3 µM. ATP-induced calcium, Fluo-8 fluorescence;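 active means inhibition above a per-plate cutoff, the plate's mean sample inhibition plus 3 SD, cut at about 24% in these data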;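 further: 0% = DMSO plus EC80 ATP and 100% = DMSO alone without ATP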
OX1R antag-1: OX1R (HCRTR1) antagonists, primary screen, fluorescence, CHO/OX1R cells, Fluo-8 calcium, orexin A | inhibition, % at 5 µM | actives 0.43% (n = 330,000) | Orexin/Hypocretin receptor type 1 (Homo sapiens), O43613 | AID 434989, 2010 | Fluo-8 calcium fluorescence;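 active means inhibition above its plate's threshold, mean inhibition of all tested compounds on the plate plus 3 SD, cut at about 37% in these data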;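 further: 0% = orexin A challenge wells and 100% = SB-334867-A antagonist wells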
Target sequence (O43613 whole entry, looked up): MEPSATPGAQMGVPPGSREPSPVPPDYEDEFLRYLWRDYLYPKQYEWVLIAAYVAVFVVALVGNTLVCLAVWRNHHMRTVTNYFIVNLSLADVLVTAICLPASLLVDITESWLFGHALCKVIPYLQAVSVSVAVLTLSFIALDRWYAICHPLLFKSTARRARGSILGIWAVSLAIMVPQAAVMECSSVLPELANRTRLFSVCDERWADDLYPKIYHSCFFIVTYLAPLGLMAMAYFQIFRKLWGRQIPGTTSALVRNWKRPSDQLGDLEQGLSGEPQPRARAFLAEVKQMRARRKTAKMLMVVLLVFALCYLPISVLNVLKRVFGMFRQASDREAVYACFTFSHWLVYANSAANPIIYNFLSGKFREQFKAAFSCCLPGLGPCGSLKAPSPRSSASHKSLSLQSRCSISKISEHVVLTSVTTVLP
CHO parental Ca: ATP-evoked calcium signal inhibitors, parental CHO, primary screen, counter-screen for OX1R antagonist project, cell-based, fluorescence, Fluo-8 calcium dye; parental CHO-K1, ATP-induced calcium, Fluo-8 fluorescence; inhibition, % at 5.6 µM; actives 0.63% (n = 330,000); AID 463079, 2010;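 active means inhibition above that plate's mean sample inhibition plus 3 SD, cut at about 26% in these data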;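 further: 0% = ATP-challenged DMSO wells and 100% = DMSO wells without ATP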
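Test system: untransfected parental CHO cell line; also added: ATP stimulus; dosing: 5.6 µM, single dose; signal: calcium-sensitive Fluo-8 fluorescence; measure: percent inhibition of ATP-evoked calcium rise, normalized to controls; benchmarks: low control ATP plus DMSO, high control DMSO only; replication: one well per compound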
OX1R antag-2: antagonists of human orexin 1 receptor (OX1R). Orexin/Hypocretin receptor type 1 (Homo sapiens), O43613. OX1R-expressing cells, FRET antagonist read-out. inhibition, % at 6.6 µM. actives 1.8% (n = 330,000). AID 485270, 2010; in the data active means inhibition mostly above about 38%, no sharp cut-off; inactive means mostly below about 40%;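 further: 0% = agonist challenge alone and 100% = reference antagonist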
CHO-K1 Ca ag: counter-screen for M1 agonists: effect in parental CHO-K1 cells; actives 0.48% (n = 360,000); activation, % at 3 µM; AID 602248, 2012; Fluo-8 calcium fluorescence; scaled to maximal ATP response, vehicle zero; in the data active means activation above about 15%;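 further: untransfected CHO-K1 host cells lacking M1 receptor as counterscreen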
M1 PAM parental: nonselective calcium activators in parental CHO-K1 cells, primary screen, counter-screen for M1 PAM project, cell-based, Fluo-8 calcium fluorescence, full deck, 1536-well; ATP EC20; 0% at ATP EC20, 100% at ATP max; activation, % at 3 µM; AID 602247, 2012; actives 0.02% (n = 360,000);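 active means activation above the run cutoff, the mean activation of all test compounds plus 3 SD, cut at about 40% in these data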;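 further: peak over basal fluorescence ratio in a 140 s read after ATP addition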
An asterisk follows results filed as active. Hits are enriched below; roughly 2.9% of the tested compounds scored in any of these assays.

`O=C(COC(=O)c1cnccn1)Nc1ncc(C(F)(F)F)cc1Cl` gave CHO-K1 Ca antag -8, OX1R antag-1 -12, CHO parental Ca -11, OX1R antag-2 7, CHO-K1 Ca ag 1 and M1 PAM parental 10.
Screening CCOC(=O)C1=CCN(S(=O)(=O)c2ccc(Br)cc2)C1c1ccccc1 (centres undefined) returned CHO-K1 Ca antag 20, CHO-K1 Ca ag 1 and M1 PAM parental -5.
`O=C(CSc1nc2ccccc2c(=O)n1-c1ccccc1)N1CCc2ccccc2C1` gave CHO-K1 Ca antag -8, OX1R antag-1 -9, CHO parental Ca -28, OX1R antag-2 55*, CHO-K1 Ca ag 4 and M1 PAM parental 14.
For C=CCOn1c(=O)c(-c2ccc(Cl)cc2)[n+]([O-])c2ccccc21 the results were CHO-K1 Ca antag -5, CHO-K1 Ca ag 1 and M1 PAM parental -3.
For O=C(CCl)Nc1ccccc1Sc1ccccc1 the results were CHO-K1 Ca antag 24*, OX1R antag-1 -17, CHO parental Ca -24, OX1R antag-2 24, CHO-K1 Ca ag 0 and M1 PAM parental -6.
CCOc1cc(CNCCc2ccc(S(N)(=O)=O)cc2)cc(Cl)c1OCc1ccccc1 was read as CHO-K1 Ca antag -14, OX1R antag-1 55*, CHO parental Ca 58*, OX1R antag-2 -4, CHO-K1 Ca ag 21* and M1 PAM parental 0.
`CC(C)N(C)C(=O)C(=O)c1cccn1-c1cccc(Cl)c1C#N` gave CHO-K1 Ca antag 3, OX1R antag-1 -8, CHO parental Ca -1, OX1R antag-2 19, CHO-K1 Ca ag 0 and M1 PAM parental -7.
`O=C(COc1ccc(S(=O)(=O)NC2CCCCC2)cc1)NCc1cccnc1` gave CHO-K1 Ca antag -14, OX1R antag-1 -16, CHO parental Ca -12, OX1R antag-2 6, CHO-K1 Ca ag 0 and M1 PAM parental 6.
On1ccccc1=S was read as CHO-K1 Ca antag 25*, OX1R antag-1 37*, CHO parental Ca 41*, OX1R antag-2 14, CHO-K1 Ca ag 3 and M1 PAM parental 18.
COc1cccc(N=Nc2ccc(O)c3ncccc23)c1 was read as CHO-K1 Ca antag 35*, OX1R antag-1 49*, CHO parental Ca 55*, OX1R antag-2 10, CHO-K1 Ca ag 41* and M1 PAM parental -6.
For COc1ccc(Cl)cc1S(=O)(=O)n1nnc2ccccc21 the results were CHO-K1 Ca antag 28*, OX1R antag-1 0, CHO parental Ca -6, OX1R antag-2 3, CHO-K1 Ca ag 0 and M1 PAM parental 1.
Screening COCCCNc1ncnc2ccc(C)cc12 returned CHO-K1 Ca antag -5, OX1R antag-1 -7, CHO parental Ca 1, OX1R antag-2 31, CHO-K1 Ca ag 5 and M1 PAM parental 7.
O=C1Nc2ccc3sc4ccccc4c3c2C1=O was read as CHO-K1 Ca antag -2, OX1R antag-1 0, CHO parental Ca -8, OX1R antag-2 65*, CHO-K1 Ca ag -1 and M1 PAM parental -13.
Screening O=[N+]([O-])c1c(NCCCO)cc(N2CCN(Cc3ccc4c(c3)OCO4)CC2)c2nonc12 returned CHO-K1 Ca antag 6, OX1R antag-1 -25, CHO parental Ca -13, OX1R antag-2 33, CHO-K1 Ca ag 5 and M1 PAM parental 1.
For OCC#CCSc1nnc(-c2ccncc2)o1 the results were CHO-K1 Ca antag 37*, OX1R antag-1 -8, CHO parental Ca -5, OX1R antag-2 6, CHO-K1 Ca ag -1 and M1 PAM parental 4.
Screening CCCNC(=O)c1ccccc1NS(=O)(=O)c1ccc(OC)c(OC)c1 returned CHO-K1 Ca antag 7, OX1R antag-1 -16, CHO parental Ca 5, OX1R antag-2 17, CHO-K1 Ca ag 0 and M1 PAM parental 11.
Cc1ccc(O)c(Nc2ncnc3ccc([N+](=O)[O-])cc23)c1 was read as CHO-K1 Ca antag 9, OX1R antag-1 -27, CHO parental Ca -18, OX1R antag-2 28, CHO-K1 Ca ag 0 and M1 PAM parental -16.
For COC(=O)c1nc2n(n1)C(c1ccc(OC)c(OC)c1)C(C(=O)OC1CCCCC1)=C(C)N2 (centres undefined) the results were CHO-K1 Ca antag 28*, OX1R antag-1 -23, CHO parental Ca -12, OX1R antag-2 11, CHO-K1 Ca ag 0 and M1 PAM parental -8.
For CCCCc1[nH]c(=O)c(C#N)c2c1CSC(C)(C)C2 the results were CHO-K1 Ca antag 11, OX1R antag-1 -3, CHO parental Ca 56*, OX1R antag-2 18, CHO-K1 Ca ag 0 and M1 PAM parental -13.
Cc1ccc(C)c(N2CCN(C(=O)CCCn3ncn4c(cc5occc54)c3=O)CC2)c1 was read as CHO-K1 Ca antag -11, OX1R antag-1 -36, CHO parental Ca -32, OX1R antag-2 9, CHO-K1 Ca ag 7 and M1 PAM parental 5.
O=c1c2sc(-c3ccccc3)cc2nc2n1CCCCC2 was read as CHO-K1 Ca antag -16, OX1R antag-1 -28, CHO parental Ca -22, OX1R antag-2 6, CHO-K1 Ca ag 3 and M1 PAM parental 19.
`C=CCOc1ccccc1CN(CCc1ccccc1)C(=O)c1cccc(S(C)(=O)=O)c1` gave CHO-K1 Ca antag -5, OX1R antag-1 -32, CHO parental Ca -18, OX1R antag-2 16, CHO-K1 Ca ag 16* and M1 PAM parental 8.
O=C(NCCCn1ccnc1)c1cc(Cl)cc(Cl)c1 was read as CHO-K1 Ca antag 1, OX1R antag-1 -15, CHO parental Ca 2, OX1R antag-2 0, CHO-K1 Ca ag 0 and M1 PAM parental -18.
Screening CN(C)CCN1C(=O)c2cccc3cc([N+](=O)[O-])cc(c23)C1=O returned CHO-K1 Ca antag 9, CHO-K1 Ca ag 0 and M1 PAM parental -21.
Screening O=[N+]([O-])c1cccc(NC(=S)Nc2nc(-c3ccccc3Cl)cs2)c1 returned CHO-K1 Ca antag 19, OX1R antag-1 31, CHO parental Ca 64*, OX1R antag-2 31, CHO-K1 Ca ag 13 and M1 PAM parental 8.
`CCCCN(C(=O)C(C)(C)Oc1ccc(Cl)cc1)c1c(N)n(CCC)c(=O)[nH]c1=O` gave CHO-K1 Ca antag -23, OX1R antag-1 -14, CHO parental Ca -10, OX1R antag-2 2, CHO-K1 Ca ag 2 and M1 PAM parental 3.
Screening CCCn1c(SCC(=O)NNC(=O)c2ccc(C)cc2)nnc1C(C)C returned CHO-K1 Ca antag -14, OX1R antag-1 -15, CHO parental Ca -2, OX1R antag-2 19, CHO-K1 Ca ag 1 and M1 PAM parental 21.
